Source: PubChem (several laboratories)
PMI act hi M6P: PMI (human) activation, high substrate; 190,000 tested, 0.34% active; activation factor at 20 µM; P34949; AID 1216; coupled PMI enzyme assay, resazurin fluorescence, 20 min; stronger effect = higher value; 1 = untreated enzyme, 0 = substrate-free blank;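 active means activation factor of 2 or more at 20 µM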
Target sequence (P34949 whole entry, looked up): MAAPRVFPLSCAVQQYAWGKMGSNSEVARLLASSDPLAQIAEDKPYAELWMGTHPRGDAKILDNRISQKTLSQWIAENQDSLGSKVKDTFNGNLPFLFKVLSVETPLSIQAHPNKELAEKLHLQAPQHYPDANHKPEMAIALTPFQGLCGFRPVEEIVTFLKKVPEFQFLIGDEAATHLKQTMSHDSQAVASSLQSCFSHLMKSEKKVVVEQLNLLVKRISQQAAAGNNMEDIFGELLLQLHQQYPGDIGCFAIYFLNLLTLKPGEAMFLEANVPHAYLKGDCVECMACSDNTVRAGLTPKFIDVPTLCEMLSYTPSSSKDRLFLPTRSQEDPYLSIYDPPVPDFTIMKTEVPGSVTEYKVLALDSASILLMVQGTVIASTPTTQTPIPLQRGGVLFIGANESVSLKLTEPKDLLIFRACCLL
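Material: human phosphomannose isomerase with PGI, G6PDH, diaphorase coupling enzymes; amount: PMI at 15 ng/mL final; also added: Mannose-6-phosphate 1.0 mM (near-saturating) plus 0.22 mM NADP+; incubation: enzyme reaction with compound 20 min at room temperature; signal: resorufin fluorescence (Ex 544/Em 590 nm) from resazurin via diaphorase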
WT yeast gro inh: growth inhibition of WT yeast, mitochondrial fusion screen | 190,000 tested, 2.1% active | mitochondrial fusion phenotypic screen, WT strain | inhibition, % at 10 µM; in the data active means inhibition above about 58%; tested in S. cerevisiae
PMI act: increases human mannose-6-phosphate isomerase activity; activation factor at 20 µM; P34949; 190,000 tested, 0.005% active; purified human PMI, coupled resazurin fluorescence, 20 min; stronger effect = higher value; 1 = vehicle control, 0 substrate-free wells;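 active means activation factor of 2 or more at 20 µM, relative to plate controls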
Lmaj promast: Leishmania major promastigote growth inhibition; Leishmania major promastigotes, resazurin fluorescence viability; inhibition, % at 10 µM; 200,000 tested, 9% active; AID 1063; in the data active means inhibition above about 50%;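 further: promastigotes grown with compound for 44 hours at 28 °C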
Diaphorase act: diaphorase activation or chemical reduction counter-screen | Diaphorase/resazurin coupled assay, resorufin fluorescence, 16 min; stronger effect = higher value; 1 = vehicle wells, 0 = NADH-free wells | activation factor at 20 µM | 190,000 tested, 0.005% active | AID 1229;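 active means diaphorase activity raised at least twofold by the compound at 20 µM; inactive means activation factor below 2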
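test system = bacterial diaphorase enzyme (C. kluyveri) | quantity = enzyme 0.07 U/mL final | reagent = NADH substrate 0.114 mM plus resazurin dye 0.1 mM, final | incubation = 16 min enzyme reaction, ambient temperature | buffer or medium = HEPES pH 7.4 buffer with MgCl2 and Tween 20 | signal = fluorescence of resorufin, 544 nm excitation, 590 nm emission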
* marks the source's active call; other numbers are inactive results; / = no result given. In the library only some 10% were active in any assay of this set; here they are far more common.

SMILES | PMI act hi M6P | WT yeast gro inh | PMI act | Lmaj promast | Diaphorase act
CCCOc1cccc(NC(=O)OC2CCN(C)CC2)c1 | 1 | 14 | 1 | -2 | 0.9
OCCNCc1ccc(-c2ccccc2)cc1 | 1.1 | -7 | 0.9 | 63* | 1
O=C(Nc1cccc(Cl)c1)N1CCN2C(=O)c3ccccc3C12c1ccccc1 (stereo not drawn) | 0.9 | 29 | 0.9 | 98* | 0.8
CC1CCN(CCOc2ccc(OCc3ccccc3)cc2)CC1 | 1.1 | 15 | 1.1 | 99* | 1
COC(=O)c1cc2ccsc2n1Cc1cccc(F)c1 | 1 | 22 | 0.9 | 40 | 0.8
O=C(CN1CCc2ccccc21)NC(=O)NCc1ccccc1 | 1.3 | -3 | 1.4 | -3 | 1.1
O=C(NCCn1cc(SCc2ccc(F)cc2)c2ccccc21)c1ccccc1F | 0.8 | 36 | 0.9 | 95* | 0.8
COc1ccccc1NC(=O)c1ccccc1NS(=O)(=O)c1cccs1 | 1.1 | 25 | 1.2 | -4 | 0.9
O=C(NNc1nc(-c2ccccc2)cs1)c1ccco1 | 1.1 | 11 | 1.2 | 67* | 0.9
CCCCCC(=O)Nc1ccc(-c2csc(N)n2)cc1 | 1.1 | 0 | 1.3 | 12 | 1.1
CCN(CC(=O)NC1CCS(=O)(=O)C1)C(=O)/C=C/c1cccs1 (stereo not drawn) | 1 | 7 | 1 | -6 | 0.9
CN1CCC(C2(O)c3ccccc3CCc3ccccc32)CC1 | 0.9 | -5 | 1 | 5 | 1
O=C(NCCc1nc2ccccc2[nH]1)/C(=C/c1ccco1)NC(=O)c1ccc(Br)o1 | 0.8 | -10 | 0.9 | 7 | 0.7
CC(C)(C)NC(=O)C(c1ccncc1)N(C(=O)c1csnn1)c1cccc2ccccc12 (stereo not drawn) | 0.8 | 0 | 0.9 | -5 | 0.9
CC(C(=O)c1ccc(-c2ccccc2)cc1)[n+]1ccccc1 (stereo not drawn) | 1.1 | 0 | 1 | 34 | 0.9
Cc1cccc(Cn2ncc(Cl)c(Cl)c2=O)c1 | 1 | 12 | 1 | 62* | 0.8
CCCCCCCCCCCNC(=O)c1ccoc1C | 1 | 76 | 1 | 4 | 0.8
CC(C)NC(=O)CSc1c2c(nc3ccccc13)CCCC2 | 0.9 | -4 | 1 | 12 | 1
O=C(NCc1ccccc1)c1ccc(C(=O)N(C2CCCCC2)C2CCCCC2)cc1 | 0.9 | 62* | 0.9 | 38 | 0.8
O=C(CN1CCN(Cc2ccc3c(c2)OCO3)CC1)N1CCc2[nH]c3ccccc3c2C1 | 0.9 | 7 | 0.9 | 82* | 0.8
Cc1cccc2cc(CN(Cc3nnnn3Cc3ccco3)C3CCCC3)c3nnnn3c12 | 0.9 | 21 | 0.8 | 59* | 0.7
Cc1ccc(C(C(=O)Nc2ccc3c(c2)OCO3)N(C)C(=O)/C=C\c2ccc3c(c2)OCO3)cc1 (stereo not drawn) | 0.9 | 17 | 0.9 | 87* | 0.8
O=C(Nc1ccc(NC(=O)c2cccs2)cc1Cl)c1ccco1 | 0.9 | 0 | 1 | 13 | 0.8
Cc1cnc(NC(=O)c2cc3ccccc3o2)s1 | 1 | 10 | 1 | -2 | 1
Cc1ccc(S(=O)(=O)N(C)C)cc1-n1c(SCC(=O)Nc2ccc(F)cc2)nc2ccccc2c1=O | 0.9 | -3 | 0.8 | 33 | 0.8
SMILES | PMI act hi M6P | WT yeast gro inh | PMI act | Lmaj promast | Diaphorase act
C/C(=C\c1ccccc1)C(=O)Nc1cc(C)on1 | 1.1 | -16 | 1 | -4 | 1
Cn1c(=O)n(Cc2ccccc2)c(=O)c2c1nc1n2CCCN1CCc1ccccc1 | 1 | -5 | 1 | 100* | 0.9
COc1ccc(C2C(C#N)=C(N)Oc3c2sc2nc(C)cc(C)c32)cc1 (stereo not drawn) | 1.1 | 11 | 1.1 | 100* | 0.9
CC(C)CNS(=O)(=O)c1ccc(S(=O)(=O)N2CCCN(Cc3ccccc3)C2)cc1 | 1 | 83* | 1 | -1 | 1
O=[N+]([O-])c1cc(O)c2ncccc2c1 | 0.5 | 21 | 0.8 | 100* | 0.5
O=C(NNC1CC(=O)N(c2ccc(Cl)cc2)C1=O)c1ccco1 (stereo not drawn) | 1.1 | -8 | 1.1 | -5 | 1
CCOC(=O)COc1ccc2ccccc2c1/C=C/[N+](=O)[O-] | 0.5 | 86* | 0.8 | 90* | 0.8
CCOC(=O)/C(=C/c1ccccc1)NC(=O)c1ccco1 | 1 | -4 | 0.9 | -4 | 1
Cc1ccc(Cl)cc1N1CCN(Cc2nnnn2C2CCCCC2)CC1 | 1 | 74* | 0.9 | 17 | 0.9
CN(C)S(=O)(=O)c1ccc2nnn(O)c2c1 | 1.1 | 20 | 1.2 | -4 | 1
COC(=O)c1c(NC(=O)c2nc3nc(C)cc(C(F)F)n3n2)sc2c1CCC2 | 0.9 | 60* | 0.9 | 25 | 0.8
CCCOC(=O)c1ccc(-c2c(C)noc2-c2ccc(OC)cc2O)o1 | 0.9 | 33 | 0.8 | 56* | 0.8
COc1cccc(CNc2ccccc2O)c1OCc1ccccc1F | 0.6 | 38 | 0.9 | 62* | 0.8
COc1cc(/C=C(\C#N)c2nc3ccccc3[nH]2)c([N+](=O)[O-])cc1OCc1ccccc1 | 0.3 | 11 | 0.6 | 90* | 0.6
OCCC1CN(Cc2cccc(-c3ccco3)c2)CCN1Cc1ccsc1 (stereo not drawn) | / | 3 | / | 85* | /
S=C(NCCSCc1ccc(Cl)cc1Cl)Nc1ccccc1 | 1 | 80* | 0.9 | 84* | 0.8
Cc1ccc(C(C(=O)NC2CCCCC2)N(Cc2ccccc2)C(=O)Cc2c[nH]c3ccccc23)o1 (stereo not drawn) | 0.9 | 36 | 0.8 | 16 | 0.8
CC1=CC(=O)C=C(C)C1=NOS(=O)(=O)c1ccccc1 | 0.5 | -22 | 0.1 | 100* | 1
O=c1c2cc3c(=O)n(-c4ccccc4O)c(=O)c3cc2c(=O)n1-c1ccccc1O | 0.7 | 5 | 1 | -2 | 0.8
Cc1nc2c(c3c1[nH]c1ccccc13)C(O)CC(C)(C)C2 (stereo not drawn) | 1.1 | -4 | 1.1 | 45 | 0.9
Cc1ncc(C[n+]2csc(CCOC(=O)C34CC5CC(CC(C5)C3)C4)c2C)c(N)n1 | / | 9 | / | -5 | /
COc1ccc(C(C)=O)cc1CSc1nc2ccccc2c(=O)n1-c1cccc(C)c1 | 1 | 65* | 0.9 | 18 | 0.8
O=C(NCCNc1ccc(Cl)cc1[N+](=O)[O-])c1cccnc1 | 1 | -4 | 1 | 10 | 1
O=[N+]([O-])c1ccc(C2Oc3ccccc3C3CC(c4ccccc4)=NN32)s1 (stereo not drawn) | 1.6 | 96 | 1.4 | 99* | 0.7
COc1ccc(-c2nc3ccccc3s2)cc1O | 0.9 | 59* | 0.9 | -6 | 0.8
O=c1c(Cc2c(F)cccc2Cl)c(O)ccn1CCc1ccccn1 | 1 | -1 | 1 | -2 | 0.9
COc1cc2nc(SCC(=O)NC3CC3)n(CCC3=CCCCC3)c(=O)c2cc1OC | / | / | / | -4 | /
